# Assay results as given in ChEMBL document CHEMBL1121783, “Potential inhibitors of nucleotide biosynthesis. 1. Nitrosoureidonucleosides. 2” (J Med Chem, 1981).
# Activity calls are given as the source filed them. The calls are words filed in the database; no cut-off is given here.
# What was measured:
# [1] = Half-life in pH 7 phosphate buffer by using high-performance LC method
# [2] = as above; remark: listed apart in the source
# HEp-2 [3] = assay: Growth, % of control, at a dose of 20 ug/ml against growth of H.Ep.-2 cells; 75-80%; details: Homo sapiens
# HEp-2 [4] = assay: as above; details: Homo sapiens; remark: listed apart in the source
# [5] = Half-life in pH 7 phosphate buffer by using high-performance LC method; remark: listed apart in the source
# Nucleic Acid [6] = assay: Percent inhibitory activity dose at 100 ug/mL to inhibit the incorporation of hypoxanthine and gaunine in RNA; format: functional
# [7] = Activity against hypoxanthine phosphoribosyltransferase; Not significant; format: functional
# P388 [8] = assay: Activity against P388 leukemia cells; Inactive; format: functional; details: Mus musculus
# Summary of the method: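 In vivo P388 leukemia model; compound given daily for 9 days; activity scored as percent increase in life span (ILS).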
# Nucleic Acid [9] = assay: Percent inhibitory activity dose at 100 ug/mL to inhibit the incorporation of hypoxanthine and gaunine in DNA; format: functional
# [10] = Half-life in plasma by using UV method; format: ADME, cell-free
# P388 [11] = assay: Activity at a dose of 400 mg/kg against P388 leukemia cells; format: functional; details: Mus musculus
# Summary of the method: (§1)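 P388 leukemia test: the compound was given daily for 9 days at 200 or 400 mg/kg. Activity is reported as percent increase in life span (ILS).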
# P388 [12] = assay: Activity at a dose of 200 mg/kg for 9 days against P388 leukemia cells; format: functional; details: Mus musculus, P388, 216 h
# Summary of the method: as §1
smiles,measurement,setting,value
O=NN(CCNC(=O)[C@H]1OC(n2cnc3c(O)ncnc32)[C@H](O)[C@@H]1O)C(=O)NC1CCCCC1 (some centres not stated),half-life,[1],12 h
Cc1cn(C2CC(O)C(C(=O)NCCNC(=O)N(C)N=O)O2)c(=O)[nH]c1=O (configuration not stated),half-life,[1],29 h
O=NN(CCNC(=O)[C@H]1OC(n2ccc(=O)[nH]c2=O)[C@H](O)[C@@H]1O)C(=O)NC1CCCCC1 (some centres not stated),half-life,[2],8 h
same,"growth, % of control at 20 µg/mL",HEp-2 [3],75%
CNC(=O)NCCNC(=O)[C@H]1OC(n2cnc3c(O)ncnc32)[C@H](O)[C@@H]1O (some centres not stated),"growth, % of control at 20 µg/mL",HEp-2 [4],75%
CN(N=O)C(N)=O [N-METHYL-N-NITROSUREA],half-life,[1],0.12 h
CNC(=O)NCCNC(=O)C1OC(n2cc(C)c(=O)[nH]c2=O)CC1O (configuration not stated),"growth, % of control at 20 µg/mL",HEp-2 [4],75%
CN(N=O)C(=O)NCCNC(=O)[C@H]1OC(n2cnc3c(O)ncnc32)[C@H](O)[C@@H]1O (some centres not stated),half-life,[5],127 h
same,inhibition,Nucleic Acid [6],61%
same,inhibition,[7],inactive
same,inhibition,P388 [8],inactive
same,inhibition,Nucleic Acid [9],35%
Cc1cn(C2C[C@H](O)[C@@H](C(=O)NCCN(N=O)C(=O)NC3CCCCC3)O2)c(=O)[nH]c1=O (some centres not stated),half-life,[10],11 h
O=NN(CCCl)C(=O)NC1CCCCC1 [LOMUSTINE],half-life,[1],0.88 h
CN(N=O)C(=O)NCCNC(=O)[C@H]1OC(n2ccc(=O)[nH]c2=O)[C@H](O)[C@@H]1O (some centres not stated),half-life,[2],17 h
same,ILS at 400 mg/kg,P388 [11],26%
same,ILS at 200 mg/kg,P388 [12],28%
